Measurements taken from ChEMBL document CHEMBL2407081, “Discovery of potent, isoform-selective inhibitors of histone deacetylase containing chiral heterocyclic capping groups and a N-(2-aminophenyl)benzamide binding unit” (J Med Chem, 2013).
Active and inactive are the calls of the source. No cut-off for these calls is given here.

Legend:
Histone deacetylase 1 = Histone deacetylase 1 (Homo sapiens, UniProt Q13547); test: Inhibition of recombinant C-terminal FLAG-tagged HDAC1 (unknown origin) expressed in Escherichia coli BL21 using MAL as substrate incubated for 1 hr prior to substrate addition measured after 60 mins by fluorescence plate reader analysis
Histone deacetylase 1, sequence (Q13547 whole entry): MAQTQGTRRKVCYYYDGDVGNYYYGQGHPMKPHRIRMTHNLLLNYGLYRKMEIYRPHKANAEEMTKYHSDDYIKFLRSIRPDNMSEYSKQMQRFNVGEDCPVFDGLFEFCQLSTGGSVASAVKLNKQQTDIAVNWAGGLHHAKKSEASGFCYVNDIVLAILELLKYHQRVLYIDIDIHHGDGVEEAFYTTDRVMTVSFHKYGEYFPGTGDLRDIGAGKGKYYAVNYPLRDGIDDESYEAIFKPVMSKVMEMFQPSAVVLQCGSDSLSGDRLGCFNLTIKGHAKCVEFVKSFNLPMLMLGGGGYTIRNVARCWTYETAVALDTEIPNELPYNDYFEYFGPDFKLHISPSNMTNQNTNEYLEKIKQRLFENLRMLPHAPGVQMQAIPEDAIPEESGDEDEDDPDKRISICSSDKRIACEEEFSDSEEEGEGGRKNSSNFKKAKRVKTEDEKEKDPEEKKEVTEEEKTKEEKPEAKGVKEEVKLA

Histone deacetylase 8 = molecular target: T1, Histone deacetylase 8 (Homo sapiens, UniProt Q9BY41); test: Inhibition of recombinant HDAC8 (unknown origin) expressed in Escherichia coli BL21 using MAL as substrate incubated for 15 mins prior to substrate addition measured after 60 mins by fluorescence plate reader analysis
T1 sequence (Q9BY41 whole entry): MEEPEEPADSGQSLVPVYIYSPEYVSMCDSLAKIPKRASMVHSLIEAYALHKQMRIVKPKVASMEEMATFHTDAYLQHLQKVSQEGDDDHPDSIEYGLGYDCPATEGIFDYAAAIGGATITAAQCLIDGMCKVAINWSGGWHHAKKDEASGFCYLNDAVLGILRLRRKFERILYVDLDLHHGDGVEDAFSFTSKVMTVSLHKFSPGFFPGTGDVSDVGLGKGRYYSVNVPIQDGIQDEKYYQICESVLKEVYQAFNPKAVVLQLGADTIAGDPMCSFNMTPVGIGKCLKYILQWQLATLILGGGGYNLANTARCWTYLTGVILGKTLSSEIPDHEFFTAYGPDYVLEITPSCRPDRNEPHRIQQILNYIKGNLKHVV

[1] = molecular target: Histone deacetylase 3/NCoR1 (Homo sapiens, UniProt O15379); test: Inhibition of recombinant HDAC3-NCoR1 (unknown origin) using MAL as substrate incubated for 3 hrs prior to substrate addition measured after 60 mins by fluorescence plate reader analysis; assay type: protein-complex assay
Histone deacetylase 3/NCoR1, sequence (O15379 whole entry): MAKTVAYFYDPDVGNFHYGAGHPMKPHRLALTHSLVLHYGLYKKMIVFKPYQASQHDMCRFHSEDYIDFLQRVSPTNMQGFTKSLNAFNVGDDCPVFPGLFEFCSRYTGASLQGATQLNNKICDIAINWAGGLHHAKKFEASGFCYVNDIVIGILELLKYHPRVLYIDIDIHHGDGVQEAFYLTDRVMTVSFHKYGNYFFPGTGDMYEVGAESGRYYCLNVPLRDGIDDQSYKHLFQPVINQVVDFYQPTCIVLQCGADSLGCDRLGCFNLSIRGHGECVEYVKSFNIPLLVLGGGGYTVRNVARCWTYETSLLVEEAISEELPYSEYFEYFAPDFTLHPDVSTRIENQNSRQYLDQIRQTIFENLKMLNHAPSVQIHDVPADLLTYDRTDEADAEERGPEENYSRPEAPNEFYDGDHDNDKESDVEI
Histone deacetylase 3/NCoR1, sequence (O75376 whole entry, further chain): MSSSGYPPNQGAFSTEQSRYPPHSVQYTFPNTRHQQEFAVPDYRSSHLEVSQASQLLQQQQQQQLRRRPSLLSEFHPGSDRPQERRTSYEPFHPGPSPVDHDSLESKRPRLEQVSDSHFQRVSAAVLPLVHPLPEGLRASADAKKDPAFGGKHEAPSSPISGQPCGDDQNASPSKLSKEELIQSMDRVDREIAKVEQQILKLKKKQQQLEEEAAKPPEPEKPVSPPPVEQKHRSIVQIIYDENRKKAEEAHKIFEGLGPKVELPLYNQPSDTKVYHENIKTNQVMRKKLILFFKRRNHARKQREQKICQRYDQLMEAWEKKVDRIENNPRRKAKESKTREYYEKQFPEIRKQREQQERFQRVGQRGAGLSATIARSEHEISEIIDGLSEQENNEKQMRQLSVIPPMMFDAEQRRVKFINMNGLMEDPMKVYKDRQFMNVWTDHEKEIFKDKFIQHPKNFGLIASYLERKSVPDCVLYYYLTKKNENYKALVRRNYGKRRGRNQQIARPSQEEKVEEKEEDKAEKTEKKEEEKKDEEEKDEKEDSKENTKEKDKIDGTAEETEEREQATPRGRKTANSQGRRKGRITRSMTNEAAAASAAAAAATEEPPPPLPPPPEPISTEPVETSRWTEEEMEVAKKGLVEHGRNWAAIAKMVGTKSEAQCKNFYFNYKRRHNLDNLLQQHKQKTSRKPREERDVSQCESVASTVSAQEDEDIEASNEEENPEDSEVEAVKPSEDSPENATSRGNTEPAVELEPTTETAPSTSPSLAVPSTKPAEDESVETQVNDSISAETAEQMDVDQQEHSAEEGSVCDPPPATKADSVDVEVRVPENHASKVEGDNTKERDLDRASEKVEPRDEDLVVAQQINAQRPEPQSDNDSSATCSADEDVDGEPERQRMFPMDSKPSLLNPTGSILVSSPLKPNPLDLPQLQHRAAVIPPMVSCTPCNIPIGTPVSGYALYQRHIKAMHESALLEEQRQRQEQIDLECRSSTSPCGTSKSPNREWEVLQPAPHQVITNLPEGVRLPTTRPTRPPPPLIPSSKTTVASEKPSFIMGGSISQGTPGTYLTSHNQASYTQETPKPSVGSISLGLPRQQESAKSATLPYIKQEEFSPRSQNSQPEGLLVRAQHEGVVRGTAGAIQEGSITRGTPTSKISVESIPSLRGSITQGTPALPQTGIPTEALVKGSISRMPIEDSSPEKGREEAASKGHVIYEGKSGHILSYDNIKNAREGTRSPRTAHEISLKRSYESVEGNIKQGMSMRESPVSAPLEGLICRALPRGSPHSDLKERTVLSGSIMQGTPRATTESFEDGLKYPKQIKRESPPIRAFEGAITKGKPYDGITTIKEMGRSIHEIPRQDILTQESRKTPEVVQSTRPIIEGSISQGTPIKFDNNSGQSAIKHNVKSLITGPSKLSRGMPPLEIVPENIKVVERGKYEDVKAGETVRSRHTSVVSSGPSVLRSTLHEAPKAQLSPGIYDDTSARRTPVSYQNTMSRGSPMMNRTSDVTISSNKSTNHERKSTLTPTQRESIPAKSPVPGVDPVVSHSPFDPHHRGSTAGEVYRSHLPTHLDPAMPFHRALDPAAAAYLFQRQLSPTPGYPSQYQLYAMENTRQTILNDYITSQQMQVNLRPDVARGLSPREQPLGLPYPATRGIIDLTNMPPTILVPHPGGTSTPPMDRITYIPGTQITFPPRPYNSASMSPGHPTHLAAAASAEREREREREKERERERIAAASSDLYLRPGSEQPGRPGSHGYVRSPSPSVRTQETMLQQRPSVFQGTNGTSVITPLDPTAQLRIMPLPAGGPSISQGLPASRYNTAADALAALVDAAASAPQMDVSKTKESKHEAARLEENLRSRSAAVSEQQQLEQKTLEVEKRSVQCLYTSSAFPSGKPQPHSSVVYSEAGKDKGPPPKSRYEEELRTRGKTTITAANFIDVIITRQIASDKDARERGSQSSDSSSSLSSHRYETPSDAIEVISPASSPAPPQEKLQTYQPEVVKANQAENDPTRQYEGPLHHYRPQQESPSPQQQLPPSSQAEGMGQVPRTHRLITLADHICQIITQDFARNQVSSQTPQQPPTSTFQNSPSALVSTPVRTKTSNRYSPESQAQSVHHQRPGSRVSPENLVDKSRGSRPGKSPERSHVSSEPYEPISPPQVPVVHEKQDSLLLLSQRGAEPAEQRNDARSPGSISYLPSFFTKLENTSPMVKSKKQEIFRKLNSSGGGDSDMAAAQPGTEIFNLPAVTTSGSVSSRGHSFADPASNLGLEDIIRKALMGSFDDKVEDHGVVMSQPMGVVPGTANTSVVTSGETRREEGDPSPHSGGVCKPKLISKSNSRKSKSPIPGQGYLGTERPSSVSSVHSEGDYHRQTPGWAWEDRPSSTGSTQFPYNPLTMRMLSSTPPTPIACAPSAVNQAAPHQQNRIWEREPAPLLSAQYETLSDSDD

Histone deacetylase 2 = Histone deacetylase 2 (Homo sapiens, UniProt Q92769); test: Inhibition of recombinant His-tagged HDAC2 (1 to 488) (unknown origin) using MAL as substrate incubated for 3 hrs prior to substrate addition measured after 60 mins by fluorescence plate reader analysis
Histone deacetylase 2, sequence (Q92769 whole entry): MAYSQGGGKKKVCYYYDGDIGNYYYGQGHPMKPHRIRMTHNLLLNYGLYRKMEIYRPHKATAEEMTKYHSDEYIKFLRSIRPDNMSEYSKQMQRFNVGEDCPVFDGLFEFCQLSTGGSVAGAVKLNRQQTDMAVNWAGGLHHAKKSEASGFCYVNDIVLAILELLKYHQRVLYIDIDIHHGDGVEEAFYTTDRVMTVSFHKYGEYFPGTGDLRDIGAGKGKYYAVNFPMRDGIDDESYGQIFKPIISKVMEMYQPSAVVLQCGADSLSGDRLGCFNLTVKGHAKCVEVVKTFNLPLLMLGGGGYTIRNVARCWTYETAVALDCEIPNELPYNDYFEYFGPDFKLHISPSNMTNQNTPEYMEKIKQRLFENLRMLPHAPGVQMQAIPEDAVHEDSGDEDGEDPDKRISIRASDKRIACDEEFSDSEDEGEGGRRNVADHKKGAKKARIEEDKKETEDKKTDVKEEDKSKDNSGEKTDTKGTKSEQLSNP

[2] = molecular target: T2, Protein deacetylase HDAC6 (Homo sapiens, UniProt Q9UBN7); test: Inhibition of recombinant His-tagged HDAC6 (unknown origin) using Fluor-de-Lys SIRT1 as substrate incubated for 3 hrs prior to substrate addition measured after 60 mins by fluorescence plate reader analysis
T2 sequence (Q9UBN7 whole entry): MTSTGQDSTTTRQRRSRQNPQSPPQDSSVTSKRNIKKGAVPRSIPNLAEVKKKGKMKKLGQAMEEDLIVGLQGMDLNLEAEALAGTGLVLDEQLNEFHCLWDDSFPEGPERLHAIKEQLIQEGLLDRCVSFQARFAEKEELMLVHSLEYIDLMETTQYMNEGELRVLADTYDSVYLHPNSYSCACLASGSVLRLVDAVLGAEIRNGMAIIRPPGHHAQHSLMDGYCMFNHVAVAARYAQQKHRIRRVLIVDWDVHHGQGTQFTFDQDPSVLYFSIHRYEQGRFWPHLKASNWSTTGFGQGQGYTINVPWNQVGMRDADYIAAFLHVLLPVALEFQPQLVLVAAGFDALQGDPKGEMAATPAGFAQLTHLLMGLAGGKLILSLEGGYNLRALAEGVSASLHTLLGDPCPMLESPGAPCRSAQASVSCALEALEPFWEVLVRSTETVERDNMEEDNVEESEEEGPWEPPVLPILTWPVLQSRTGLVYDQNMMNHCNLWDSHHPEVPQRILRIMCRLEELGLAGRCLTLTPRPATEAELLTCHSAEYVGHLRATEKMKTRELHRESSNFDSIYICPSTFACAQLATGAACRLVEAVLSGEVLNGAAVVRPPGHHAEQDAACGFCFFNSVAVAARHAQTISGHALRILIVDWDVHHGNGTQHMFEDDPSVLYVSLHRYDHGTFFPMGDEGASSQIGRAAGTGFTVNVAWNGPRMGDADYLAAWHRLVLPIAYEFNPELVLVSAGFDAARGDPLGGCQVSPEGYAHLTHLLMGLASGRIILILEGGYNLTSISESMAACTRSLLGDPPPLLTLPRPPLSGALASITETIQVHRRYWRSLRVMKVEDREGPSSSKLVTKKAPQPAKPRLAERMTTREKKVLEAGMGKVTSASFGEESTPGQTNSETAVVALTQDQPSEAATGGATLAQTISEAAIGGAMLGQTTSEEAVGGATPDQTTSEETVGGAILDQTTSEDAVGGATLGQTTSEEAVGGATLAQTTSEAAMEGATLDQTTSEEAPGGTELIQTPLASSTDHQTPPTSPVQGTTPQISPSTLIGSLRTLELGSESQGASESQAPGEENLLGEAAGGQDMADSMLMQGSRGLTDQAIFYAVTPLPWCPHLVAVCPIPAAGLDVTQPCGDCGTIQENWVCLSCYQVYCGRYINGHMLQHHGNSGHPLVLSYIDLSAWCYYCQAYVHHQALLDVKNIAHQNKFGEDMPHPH

Jurkat [3] = test: Induction of apoptosis in human Jurkat cells assessed as PARP cleavage at 1 to 10 uM after 24 hrs by Western blot analysis; assay type: functional, cell-based
HeLa [4] = test: Induction of apoptosis in human HeLa cells assessed as PARP cleavage at 1 to 10 uM after 24 hrs by Western blot analysis; assay type: functional, cell-based
HeLa [5] = test: Cell cycle arrest in human HeLa cells assessed as accumulation at G2/M phase at 10 uM after 24 hrs by FITC/propidium iodide staining-based FACS flow cytometric analysis; assay type: functional
Procedure, shortened: (§1)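 HeLa and Jurkat human cells were cultured for 24 h with compound at two concentrations. The control was an equal volume of the DMSO diluent. Cellular DNA and protein content were then measured by flow cytometry, and the percentage of cells in sub-G1, G0/G1, S and G2/M was read out.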

Jurkat [6] = test: Cell cycle arrest in human Jurkat cells assessed as accumulation at G2/M phase at 1 uM after 24 hrs by FITC/propidium iodide staining-based FACS flow cytometric analysis (reference value: 14.4%); assay type: functional; procedure, shortened: as §1
Jurkat [7] = test: Cell cycle arrest in human Jurkat cells assessed as accumulation at S phase at 1 uM after 24 hrs by FITC/propidium iodide staining-based FACS flow cytometric analysis (reference value: 22.3%); assay type: functional; procedure, shortened: as §1
Jurkat [8] = test: Cell cycle arrest in human Jurkat cells assessed as accumulation at G0/G1 phase at 1 uM after 24 hrs by FITC/propidium iodide staining-based FACS flow cytometric analysis (reference value: 55.5%); assay type: functional; procedure, shortened: as §1
Jurkat [9] = test: Cell cycle arrest in human Jurkat cells assessed as accumulation at sub-G1 phase at 1 uM after 24 hrs by FITC/propidium iodide staining-based FACS flow cytometric analysis (reference value: 6.8%); assay type: functional; procedure, shortened: as §1
Jurkat [10] = test: Cell cycle arrest in human Jurkat cells assessed as accumulation at G2/M phase at 10 uM after 24 hrs by FITC/propidium iodide staining-based FACS flow cytometric analysis (reference value: 13.2%); assay type: functional; procedure, shortened: as §1
Jurkat [11] = test: Cell cycle arrest in human Jurkat cells assessed as accumulation at S phase at 10 uM after 24 hrs by FITC/propidium iodide staining-based FACS flow cytometric analysis (reference value: 15.3%); assay type: functional; procedure, shortened: as §1
Jurkat [12] = test: Cell cycle arrest in human Jurkat cells assessed as accumulation at G0/G1 phase at 10 uM after 24 hrs by FITC/propidium iodide staining-based FACS flow cytometric analysis (reference value: 69.5%); assay type: functional; procedure, shortened: as §1
Jurkat [13] = test: Cell cycle arrest in human Jurkat cells assessed as accumulation at sub-G1 phase at 10 uM after 24 hrs by FITC/propidium iodide staining-based FACS flow cytometric analysis (reference value: 2%); assay type: functional; procedure, shortened: as §1
MCF7 = test: Cytotoxicity against human MCF7 cells assessed as growth inhibition by measuring cellular ATP level after 72 hrs by cell-titer glo assay; assay type: functional, cell-based; conditions: MCF7, 72 h
DU-145 = test: Cytotoxicity against human DU145 cells assessed as growth inhibition by measuring cellular ATP level after 72 hrs by cell-titer glo assay; assay type: functional, cell-based; conditions: DU-145, 72 h
HCT-116 = test: Cytotoxicity against human HCT116 cells assessed as growth inhibition by measuring cellular ATP level after 72 hrs by cell-titer glo assay; assay type: functional, cell-based; conditions: HCT-116, 72 h
A549 = test: Cytotoxicity against human A549 cells assessed as growth inhibition by measuring cellular ATP level after 72 hrs by cell-titer glo assay; assay type: functional, cell-based; conditions: A549, 72 h
[14] = molecular target: Histone deacetylase 3/NCoR1 (Homo sapiens) (UniProt O15379+O75376); test: Competitive inhibition of recombinant HDAC3-NCoR1 (unknown origin) assessed as fast tight binding at 0.016 to 1 uM; assay type: protein-complex assay

For `Nc1ccccc1NC(=O)c1ccc(CNC2=NC(=O)C(c3ccccc3)N2)cc1` (racemic), which IC50 (Histone deacetylase 1) is on record?
Its IC50 is 350 nM.

What about the IC50 (Histone deacetylase 8) of the same compound?
The IC50 was 8000 nM.

What about the IC50 [1] of the same compound?
The IC50 was 14 nM.

What about the IC50 (Histone deacetylase 2) of the same compound?
Its IC50 is 56 nM.

What about the IC50 [2] of the same compound?
The IC50 was over 20000 nM.

And the Activity (Jurkat [3])?
Its Activity is “Active”.

And the Activity (HeLa [4])?
The Activity was “inactive”.

What about the Activity (HeLa [5]) of the same compound?
The Activity was “Active”.

And the Activity (Jurkat [6])?
The Activity was 15.1%.

And the Activity (Jurkat [7])?
The Activity was 22.3%.

What about the Activity (Jurkat [8]) of the same compound?
Its Activity is 55.2%.

What about the Activity (Jurkat [9]) of the same compound?
Its Activity is 7.4%.

What about the Activity (Jurkat [10]) of the same compound?
The Activity was 10.7%.

What about the Activity (Jurkat [11]) of the same compound?
Its Activity is 20.7%.

What about the Activity (Jurkat [12]) of the same compound?
The Activity was 65.5%.

What about the Activity (Jurkat [13]) of the same compound?
The Activity was 3.1%.

And the IC50 (MCF7)?
The IC50 was 30100 nM.

And the IC50 (DU-145)?
The IC50 was over 50000 nM.

And the IC50 (HCT-116)?
The IC50 was 18200 nM.

What about the IC50 (A549) of the same compound?
The IC50 was over 50000 nM.

What does the source list for `O=C(NO)c1ccc(CNc2nccc(-c3cccnc3)n2)cc1`?
inhibition [14]: Active; IC50 (Histone deacetylase 8): 410 nM; IC50 [1]: 31 nM; IC50 (Histone deacetylase 2): 219 nM; IC50 [2]: 42 nM

Which results are given for `Nc1ccccc1NC(=O)c1ccc(CNc2nccc(-c3cccnc3)n2)cc1` [MOCETINOSTAT]?
Activity (Jurkat [3]): Active; Activity (HeLa [4]): inactive; Activity (Jurkat [6]): 10.2%; Activity (Jurkat [7]): 8.7%; Activity (Jurkat [8]): 39.8%; Activity (Jurkat [9]): 41.3%; Activity (Jurkat [10]): 24%; Activity (Jurkat [11]): 32.4%; Activity (Jurkat [12]): 26.2%; Activity (Jurkat [13]): 17.4%; IC50 (MCF7): 1260 nM; IC50 (DU-145): 2060 nM; IC50 (HCT-116): 700 nM; IC50 (A549): 1730 nM
